The target of data set [1] is 72 kDa type IV collagenase (Homo sapiens, UniProt P08253). As to the kind of experiment: Inhibition of recombinant human MMP-2 using Mca-Lys-Pro-Leu-Gly-Leu-Dap(Dnp)-Ala-Arg-NH2 as substrate preincubated for 3 hrs followed by substrate addition measured every 10 secs for 15 mins by fluorometric assay.
In data set [2] the target is Matrix metalloproteinase-9 (Homo sapiens, UniProt P14780). The data set can be described thus: Inhibition of recombinant human MMP-9 using Mca-Lys-Pro-Leu-Gly-Leu-Dap(Dnp)-Ala-Arg-NH2 as substrate preincubated for 3 hrs followed by substrate addition measured every 10 secs for 15 mins by fluorometric assay.
Chain of Matrix metalloproteinase-9 (P14780 whole entry): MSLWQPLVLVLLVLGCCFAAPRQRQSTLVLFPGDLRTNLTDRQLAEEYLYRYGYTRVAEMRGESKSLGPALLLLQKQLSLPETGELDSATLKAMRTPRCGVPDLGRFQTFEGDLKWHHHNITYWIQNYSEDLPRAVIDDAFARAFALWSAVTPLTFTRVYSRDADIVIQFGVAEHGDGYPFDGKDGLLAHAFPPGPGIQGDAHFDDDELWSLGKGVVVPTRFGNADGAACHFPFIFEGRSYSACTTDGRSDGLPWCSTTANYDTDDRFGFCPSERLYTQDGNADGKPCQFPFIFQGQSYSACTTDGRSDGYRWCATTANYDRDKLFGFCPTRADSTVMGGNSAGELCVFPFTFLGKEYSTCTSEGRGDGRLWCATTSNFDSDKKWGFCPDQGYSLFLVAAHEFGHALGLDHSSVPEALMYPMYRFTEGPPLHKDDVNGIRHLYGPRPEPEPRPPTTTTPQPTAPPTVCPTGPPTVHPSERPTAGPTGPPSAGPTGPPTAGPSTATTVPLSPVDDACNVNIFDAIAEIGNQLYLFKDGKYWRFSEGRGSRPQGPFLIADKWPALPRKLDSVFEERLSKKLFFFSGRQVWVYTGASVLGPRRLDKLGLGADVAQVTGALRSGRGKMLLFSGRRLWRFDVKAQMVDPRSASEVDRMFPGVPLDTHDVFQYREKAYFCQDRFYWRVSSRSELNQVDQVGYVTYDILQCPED
The target of data set [3] is Macrophage metalloelastase (Homo sapiens, UniProt P39900). The data set can be described thus: Inhibition of recombinant human MMP-12 using Mca-Lys-Pro-Leu-Gly-Leu-Dap(Dnp)-Ala-Arg-NH2 as substrate preincubated for 3 hrs followed by substrate addition measured every 10 secs for 15 mins by fluorometric assay.
Chain of Macrophage metalloelastase (P39900 whole entry): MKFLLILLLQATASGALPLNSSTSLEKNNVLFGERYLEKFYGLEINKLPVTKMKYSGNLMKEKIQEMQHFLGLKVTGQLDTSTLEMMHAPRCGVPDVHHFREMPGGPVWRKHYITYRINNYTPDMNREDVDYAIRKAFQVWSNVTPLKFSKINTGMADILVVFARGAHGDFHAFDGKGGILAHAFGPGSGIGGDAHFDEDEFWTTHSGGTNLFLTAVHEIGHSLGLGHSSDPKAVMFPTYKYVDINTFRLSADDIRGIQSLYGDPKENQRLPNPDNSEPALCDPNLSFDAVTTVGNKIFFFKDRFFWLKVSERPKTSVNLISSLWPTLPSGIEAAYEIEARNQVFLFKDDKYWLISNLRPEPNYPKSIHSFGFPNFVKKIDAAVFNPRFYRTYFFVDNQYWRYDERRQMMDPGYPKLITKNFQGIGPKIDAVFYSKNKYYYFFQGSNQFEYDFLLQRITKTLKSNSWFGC
Another data set has as its target T1, Interstitial collagenase (Homo sapiens, UniProt P03956).
T1 sequence (P03956 whole entry): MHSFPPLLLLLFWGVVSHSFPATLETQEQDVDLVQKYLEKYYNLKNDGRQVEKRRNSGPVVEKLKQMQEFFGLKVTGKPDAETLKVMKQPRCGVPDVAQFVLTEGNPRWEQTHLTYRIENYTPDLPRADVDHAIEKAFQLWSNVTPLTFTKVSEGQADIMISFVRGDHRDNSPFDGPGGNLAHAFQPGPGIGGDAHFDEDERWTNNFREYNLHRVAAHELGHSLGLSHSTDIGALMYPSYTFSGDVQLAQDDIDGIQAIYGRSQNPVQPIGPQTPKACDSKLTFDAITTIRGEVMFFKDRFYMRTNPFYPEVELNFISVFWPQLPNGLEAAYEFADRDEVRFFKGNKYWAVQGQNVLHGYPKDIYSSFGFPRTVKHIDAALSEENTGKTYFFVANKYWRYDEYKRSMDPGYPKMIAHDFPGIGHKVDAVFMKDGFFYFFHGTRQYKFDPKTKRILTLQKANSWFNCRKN
As to the kind of experiment: Inhibition of recombinant human MMP-1 using Mca-Lys-Pro-Leu-Gly-Leu-Dap(Dnp)-Ala-Arg-NH2 as substrate preincubated for 3 hrs followed by substrate addition measured every 10 secs for 15 mins by fluorometric assay.

In data set [4] the target is Matrix metalloproteinase-14 (Homo sapiens, UniProt P50281). The data set can be described thus: Inhibition of recombinant human MMP-14 catalytic domain using Mca-Lys-Pro-Leu-Gly-Leu-Dap(Dnp)-Ala-Arg-NH2 as substrate preincubated for 3 hrs followed by substrate addition measured every 10 secs for 15 mins by fluorometric assay.
The nature of data set [5]: Metal chelating activity assessed as compound-Zn2+ complex formation by measuring free metal ion levels at compound to metal molar ratio 10 at pH 6 by potentiometric titration method.
The nature of data set [6]: Protonation constant, log K of the compound. The data set is classed as physicochemical. The following applies: 60% w/w DMSO/H2O. The method, boiled down:
(§1)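 pH-potentiometric titration in 60% w/w DMSO/H2O, 25.0 ± 0.1 °C, I 0.1 M KCl, 0.1 M KOH titrant. Glass electrode calibrated with HCl/KOH via Gran's method. Ligand (4−7) × 10−4 M at Zn:L 0:1, 1:1 and 1:2, in duplicate. pKw 15.75. Constants were fitted in Hyperquad with a Zn(II) hydrolysis model included.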

Data set [7] can be described thus: Metal chelating activity assessed as compound-Zn2+ complex formation at 1:1 metal to compound molar ratio at pH 3 to 8 by potentiometric titration method. In outline:
as §1

The nature of data set [8]: Metal chelating activity assessed as compound-Zn2+ complex formation at 1:2 metal to compound molar ratio at pH 3 to 8 by potentiometric titration method. In outline: as §1
Data set [9] can be described thus: Metal chelating activity assessed as compound-Zn2+ complex formation at 1:1 metal to compound molar ratio at pH 3 to 8 by 1H NMR method.
A short description of data set [10]: Drug level in KCl/DMSO/water solution treated with 2-(2-((4'-Methoxy-[1,1'-biphenyl]-4-yl)sulfonyl)phenyl)-acetic hydroxamic acid. The conditions noted are these: buffer. The data set is classed as physicochemical.
For data set [11], the species on record is Homo sapiens. The data set can be described thus: Selectivity ratio of IC50 for recombinant human MMP-9 to IC50 for recombinant human MMP-12.
Data set [12] is filed under the species Homo sapiens. The data set can be described thus: Selectivity ratio of IC50 for recombinant human MMP-2 to IC50 for recombinant human MMP-12.
For data set [13], the species on record is Homo sapiens. The data set can be described thus: Selectivity ratio of IC50 for recombinant human MMP-14 catalytic domain to IC50 for recombinant human MMP-12.

SMILES strings stand for the structures. The source made the active and inactive calls. The rule behind the calls is not given here.

Chain of 72 kDa type IV collagenase (P08253 whole entry): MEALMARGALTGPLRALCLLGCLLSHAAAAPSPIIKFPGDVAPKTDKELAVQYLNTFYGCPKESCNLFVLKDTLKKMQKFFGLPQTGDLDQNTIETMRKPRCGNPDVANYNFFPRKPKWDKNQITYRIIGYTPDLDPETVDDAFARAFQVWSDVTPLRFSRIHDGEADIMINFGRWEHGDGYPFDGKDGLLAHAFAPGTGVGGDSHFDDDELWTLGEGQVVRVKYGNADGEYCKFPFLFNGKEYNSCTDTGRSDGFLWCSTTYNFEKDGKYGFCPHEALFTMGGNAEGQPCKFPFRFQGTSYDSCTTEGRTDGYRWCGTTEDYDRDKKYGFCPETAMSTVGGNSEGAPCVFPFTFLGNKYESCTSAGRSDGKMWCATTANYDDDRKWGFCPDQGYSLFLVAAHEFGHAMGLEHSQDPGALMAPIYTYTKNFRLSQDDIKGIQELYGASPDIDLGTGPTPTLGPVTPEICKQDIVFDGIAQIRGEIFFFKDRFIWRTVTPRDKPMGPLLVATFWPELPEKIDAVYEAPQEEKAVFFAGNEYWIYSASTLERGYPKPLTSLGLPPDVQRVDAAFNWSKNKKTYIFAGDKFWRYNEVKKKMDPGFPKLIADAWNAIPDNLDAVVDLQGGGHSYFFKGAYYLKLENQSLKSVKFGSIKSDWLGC

`COc1ccc(-c2ccc(S(=O)(=O)c3ccccc3C3CCC(=O)N(O)C3=O)cc2)cc1` (centres undefined): the IC50 in [1] is 0.414 µM; in data set [2] it was 1.43 µM; in [3] it was 0.04 µM; at Interstitial collagenase it was over 10 µM; in [4], 4 µM. Besides, in data set [5], the log(activity) stood at 6.13. Moreover, the log K in data set [6] fell in the range of 9.03 to 9.35. Further, the result in data set [7] and in data set [8] was Active.
As to `COc1ccc(-c2ccc(Sc3ccccc3C(=O)CS(C)(=O)=O)cc2)cc1`, the concentration for half-maximal inhibition (IC50) in data set [1] is 230 µM; in data set [2], 332 µM; in data set [3] it was 230 µM.
`COc1ccc(-c2ccc(Sc3ccccc3C(CCC(=O)O)C(=O)O)cc2)cc1` (centres undefined): the half-inhibitory concentration (IC50) amounted to 0.66 µM in data set [1], 2.96 µM in [2] and 0.026 µM in data set [3]. Further, the log(activity) in data set [5] turned out to be 6.04. Besides, the outcome in data set [7] and in data set [8] was Active.
Turning to `COc1ccc(-c2ccc(Sc3ccccc3CC(=O)NS(=O)(=O)C(F)(F)F)cc2)cc1`, the concentration for half-maximal inhibition (IC50) in [1] came to 46 µM; in data set [2], 50 µM; in data set [3], 2.1 µM. In addition, the log(activity) in data set [5] turned out to be 6.75. Besides, the “log K” value in data set [6] is reported as under 2. Further, the result in [7] and in data set [9] was Active. For the same compound, in data set [8], the result was inactive.
As to `COc1ccc(-c2ccc(S(=O)(=O)c3ccccc3CC(=O)NS(C)(=O)=O)cc2)cc1`, the half-maximal inhibitory concentration (IC50) in data set [1] was found to be 3.6 µM; in [2], 3.7 µM; in data set [3] it was 3.5 µM. For the same compound, the log(activity) in data set [5] came to 6.56. Also, the “log K” value in data set [6] was determined as 5.5. Further, the result in data set [7], in [8] and in data set [9] was Active.
`COc1ccc(-c2ccc(Sc3ccccc3CP(=O)(O)O)cc2)cc1`: the figures for the IC50 in data set [1], in [2] and in [3] were 0.25 µM, 1.12 µM and 0.25 µM, respectively.
Take `COc1ccc(-c2ccc(Sc3ccccc3CC(=O)O)cc2)cc1`: the IC50 in data set [3] stood at 0.04 µM. For the same compound, the log(activity) in [5] amounted to 6.04. The outcome in data set [7] was Active. The outcome in [8] was inactive.
On to `COc1ccc(-c2ccc(Sc3ccccc3CC(=O)NO)cc2)cc1`, for which the 50% inhibitory concentration (IC50) in data set [3] stood at 0.004 µM; on Interstitial collagenase, 250 µM; in data set [4], 2 µM. Besides, in [5], the log(activity) was determined as 6.04. In addition, the “log K” value in [6] is on record as 10.29. Moreover, the outcome in [7] and in data set [8] was Active.
With `COc1ccc(-c2ccc(S(=O)(=O)c3ccccc3CC(=O)O)cc2)cc1`, the log(activity) in data set [5] was determined as 6.1. Further, in data set [10], the Drug metabolism entry is given as “Metabolite_Detected”. Moreover, the outcome in data set [7] and in data set [8] was Active.
For `COc1ccc(-c2ccc(Sc3ccccc3CC(=O)NS(C)(=O)=O)cc2)cc1`, the IC50 in data set [2] was found to be 18 µM; in [3], 3.3 µM. Moreover, the log(activity) in data set [5] came out at 6.1. For the same compound, the “log K” value in data set [6] is listed as 5.5. The outcome in [7] and in data set [9] was Active. Besides, in data set [8], the result was inactive.
As to `COc1ccc(-c2ccc(S(=O)(=O)c3ccccc3CC(=O)NS(=O)(=O)C(F)(F)F)cc2)cc1`, the results for the IC50 in data set [1], in [2] and in data set [3] were 2.5 µM, 24.5 µM and 7.5 µM, respectively. Further, the log(activity) in data set [5] turned out to be 6.91. In data set [6], the “log K” value is recorded as under 2. Moreover, the result in [7] and in data set [9] was Active. For the same compound, the outcome in [8] was inactive.
Consider `COc1ccc(-c2ccc(S(=O)(=O)c3ccccc3CP(=O)(O)O)cc2)cc1`, for which, in data set [3], the half-inhibitory concentration (IC50) was 0.6 µM.
With `COc1ccc(-c2ccc(Sc3ccccc3C3CCC(=O)N(O)C3=O)cc2)cc1` (centres undefined), the IC50 in data set [1] came to 0.67 µM; in data set [2] it was 5.8 µM; in [3], 0.033 µM; at Interstitial collagenase it was 260 µM; in [4], 40 µM. For the same compound, the Ratio IC50 in the data set listed under Homo sapiens [11] was found to be 176; in the data set listed under Homo sapiens [12] it was 20; in the data set listed under Homo sapiens [13], 1200. For the same compound, the log(activity) in [5] was found to be 6.05. In data set [6], this compound displayed a log K of 9.03 to 9.35. In addition, the outcome in [7] and in data set [8] was Active.
Consider `COc1ccc(-c2ccc(S(=O)(=O)c3ccccc3C(CCC(=O)O)C(=O)O)cc2)cc1` (centres undefined), for which the figures for the IC50 in data set [1], in data set [2] and in data set [3] were 1.35 µM, 14.3 µM and 0.51 µM, respectively. The log(activity) in [5] stood at 6.14. Further, the outcome in data set [7] and in [8] was Active.
With `COc1ccc(-c2ccc(S(=O)(=O)c3ccccc3C(=O)CS(C)(=O)=O)cc2)cc1`, the IC50 in data set [1], in data set [2] and in data set [3] was over 10 µM throughout.

In general, IC50 refers to the concentration needed to halve the response being measured.

Values taken from ChEMBL document CHEMBL4184326, “Development of Thioaryl-Based Matrix Metalloproteinase-12 Inhibitors with Alternative Zinc-Binding Groups: Synthesis, Potentiometric, NMR, and Crystallographic Studies” (J Med Chem, 2018).
